UPR XBP1 act: activators of adaptive arm of unfolded protein response (XBP1) | CHO-XBP1 luciferase reporter, IRE1-XBP1 UPR activation, luminescence; percent of tunicamycin response, DMSO as zero | activation, % at 20 µM | 330,000 compounds, 0.33% hits | AID 463104;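 active = versus positive control, 20 µM dose yields 30% or more activation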;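 note: 100% = tunicamycin at 10 µg/mL and 0% = DMSO only wells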
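Material: IRE1-XBP1 luciferase reporter CHO line / Quantity: one thousand reporter cells per well / Buffer or medium: F12 with 10% serum / Compound: 20 µM single concentration, DMSO 1% / Times: 6 h treatment, 37 °C / Detection: Steady-Glo luciferase glow luminescence, 10 min after reagent addition / Benchmarks: tunicamycin high, DMSO low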
aDG glyco act: alpha-DG glycosylation activation; Pro5-aDG cells, alpha-DG glycosylation AlphaScreen (IIH6); 0% Pro5, 100% B10-LARGE cell signal; activation, % at 10 µM; 360,000 compounds, 0.22% hits;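 active = activation of at least 8% versus controls, or a plate z-score of at least 8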;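 note: Pro5 are CHO cells carrying HIG-tagged alpha-DG that lacks glycosylation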
UPR CHOP act: activators of apoptotic arm of unfolded protein response (CHOP) | AID 449763 | CHO-CHOP luciferase reporter, UPR activation, luminescence; percent of tunicamycin response over DMSO baseline | 330,000 compounds, 0.34% hits | activation, % at 10 µM;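 active = at 10 µM dose, activation of 40% or more, normalized to positive control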;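 note: 100% = tunicamycin at 10 µg/mL and 0% = DMSO alone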
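System: CHO-CHOP luciferase reporter cell line; amount: 500 cells/well; buffer or medium: F12 medium containing 10% fetal bovine serum; incubation: 6 h compound exposure at 37 °C after overnight seeding; measured by: luciferase luminescence after 10 min with Steady-Glo reagent; evaluation: % reporter activation, DMSO baseline versus tunicamycin full activation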
GRIN3A LBD mod: modulators (binders) of human NR3A ligand-binding domain. NR3A LBD differential scanning fluorimetry, Tm shift; 0% = protein alone, 100% = glycine-bound protein. Tm shift relative to glycine control, % at 25 µM. 340,000 compounds, 2.5% hits. AID 1259313;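 active = melting temperature shift of at least 10% of the positive control shift, at one fixed dose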
MPTP block: inhibitors of mitochondrial permeability transition pore | isolated mouse mitochondria, Ca2+ swelling absorbance, 30 min | 360,000 compounds, 1.4% hits | inhibition, % at 10 µM;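 active = inhibition of 50% or more, scaled per plate between neutral and stimulator controls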;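 note: 0% = DMSO wells given calcium and 100% = 1 mM EGTA wells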
CHOP inhibitor: blocks CHOP induction under ER stress. CHO-K1 CHOP-promoter luciferase, tunicamycin-induced, 15-18 h. inhibition, % at 10 µM. 220,000 compounds, 3.8% hits. AID 2732;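 active = compounds that reduced the stress-induced luciferase reporter signal by more than about 70% of percent inhibition, limit read from the data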;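 note: 0% = tunicamycin plus vehicle and 100% = wells without tunicamycin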
Active calls of the source: *; . = no result given. Hits are enriched below; roughly 5.6% of the tested compounds scored in any of these assays.

SMILES | UPR XBP1 act | aDG glyco act | UPR CHOP act | GRIN3A LBD mod | MPTP block | CHOP inhibitor
O=C(OCC(=O)N1CCc2ccccc21)c1nc(Cl)ccc1Cl | -2.6 | 0.2 | 0.8 | -0.6 | -0.5 | -2.6
O=C(CSc1ccc(S(=O)(=O)N2CCCC2)cn1)Nc1ccc([N+](=O)[O-])cc1C(F)(F)F | . | 0.2 | . | -2.2 | 4.5 | .
CCNC(=S)Nc1cc(Cl)ccc1Oc1ccccc1 | -3.7 | 0.0 | -2.0 | -8.4 | 30.8 | 15.3
O=C(N/N=C/c1cn(-c2cccs2)nc1-c1ccccc1)c1ccc(O)cc1 | -0.2 | -0.1 | 6.6 | 11.8* | -1.5 | 63.2
CC(=O)Nc1ccc(S(=O)(=O)N(C)CC(=O)OCC(=O)NNC(=O)c2ccccc2F)cc1 | 0.1 | 0.0 | -1.0 | 17.6* | -0.1 | .
Cc1ccc(CNCC(O)(c2ccc(F)cc2)c2ccc(F)cc2)cc1 | -1.1 | -0.2 | 0.0 | -0.9 | 5.5 | 85.6*
CCOc1ccc(NS(=O)(=O)c2ccc3c(c2)CCN3C(=O)C2CCC2)cc1 | -2.6 | 0.3 | -2.4 | -1.5 | 5.3 | 81.9*
CCOc1cc(/C=N/NC(=O)COc2ccccc2C)ccc1OC(=O)c1cccs1 | -1.4 | 0.2 | 0.0 | 5.1 | 1.5 | 75.8*
O=C(c1ccc([N+](=O)[O-])o1)N1CCN(Cc2ccccc2)CC1 | 3.2 | 0.0 | 6.4 | -5.2 | 0.5 | .
CC(C)(C)c1ccc(/C=C/C(=O)N2CCc3ccccc3C2)cc1 | -0.8 | 0.1 | -0.7 | -1.3 | 5.6 | 60.8
C[C@@H](O)C1NC(=O)[C@H](CCCCN)NC(=O)c2cc([N+](=O)[O-])cc(I)c2NCCC[C@@H](C(N)=O)NC1=O (stereo not given in full) | -1.9 | -0.1 | -0.8 | 0.5 | -2.7 | -8.7
COCCCN1C(=O)N(c2ccccc2)C(=O)C1CC(=O)Nc1ccc(F)cc1 (stereo not given) | -0.2 | -0.1 | -1.2 | 1.2 | 0.6 | .
O=C(NCCNS(=O)(=O)c1ccccc1Cl)c1cc(OCC(F)(F)F)ccc1OCC(F)(F)F | -1.4 | 0.1 | 0.0 | -0.3 | 2.1 | -3.1
COC(=O)c1ccc(NC(=O)CSc2nc3[nH]ncc3c(=O)[nH]2)cc1 | -0.9 | 0.0 | 0.4 | 14.1* | -1.6 | .
O=C(N/N=C/c1cn(-c2cccs2)nc1-c1ccccc1)c1ccccc1Cl | 3.5 | 0.7 | 6.5 | 14.1* | 2.5 | 20.3
COc1ccc(S(=O)(=O)N2CCCC2CNC(=O)C(=O)NC2CCCCCC2)cc1 (stereo not given) | 0.7 | 0.0 | 3.3 | 16.8* | -0.2 | .
COc1c([N+](=O)[O-])c(=O)oc2ccccc12 | -4.1 | 0.1 | 0.8 | 12.6* | 0.0 | 43.1
COc1ccc(CN=Cc2[nH]c3ccc(Br)c(Cl)c3c2O)cc1 | -1.5 | 3.1 | 0.8 | -4.0 | 5.8 | 42.7
Cc1noc(C)c1NC(=O)Nc1cccc2c1O[C@H](CN(C)C(=O)NC(C)C)[C@@H](C)CN([C@H](C)CO)C2=O | -2.1 | -0.2 | -0.1 | 2.7 | -0.4 | .
Cc1cc(C(=O)Nc2cccc(O)c2)c(C)o1 | -2.1 | 0.1 | -1.0 | 16.9* | 0.1 | -0.2
CC(C)(C)C(=O)NCCN1CCN(C(=O)C(C)(C)C)CC1 | 1.0 | -0.1 | 0.7 | 673.0* | 0.4 | 3.3
COc1ccc(NC(=S)N(Cc2cccc(Br)c2)CC2CCC(C(=O)O)CC2)cc1 (stereo not given) | -0.4 | -0.3 | -0.1 | 12.2* | -0.6 | 2.5
CC1CC(C)(C)Nc2ccc(N=O)cc21 (stereo not given) | . | -0.6 | . | -7.8 | -0.4 | 95.7*
CCc1ccc(-c2csc(-c3c[nH]c4ccccc34)n2)cc1 | 2.0 | -0.2 | 8.5 | 38.7* | 4.0 | 86.4*
CCCCN1CC[C@@H]2C=CC[C@H](C(=O)OC)[C@@H]2C1=O | 0.5 | 0.1 | 0.6 | 0.3 | -0.3 | .
O=C(Nc1cc(Br)c(O)c(Br)c1)c1cccc(NC(=O)c2ccco2)c1 | -3.4 | 0.2 | 2.8 | 22.9* | 1.4 | .
CCC(CC)=NNc1cccc([N+](=O)[O-])c1 | -1.8 | -0.4 | -1.2 | -4.2 | 1.8 | 5.4
CC(=O)Nc1ccc(/C=C2\Sc3ccccc3C2=O)cc1 | 2.8 | -0.1 | 3.6 | 7.7 | 3.5 | 29.0
Cc1ccc(N2C(=O)N(CC(=O)Nc3ccc(C)cc3Cl)C(=O)C2C)cc1 (stereo not given) | -0.7 | 0.2 | -1.4 | -1.8 | -0.8 | .
O=C(c1cccs1)N1CCN(c2ncc(C(F)(F)F)cc2Cl)CC1 | 7.2 | 0.6 | 2.0 | 11.1* | 2.1 | .

Screening data: PubChem, several laboratories
